Test results as given in ChEMBL document CHEMBL1255482, “Novel mechanism of glycopeptide resistance in the A40926 producer Nonomuraea sp. ATCC 39727” (2010).
≈ marks a conversion by molar mass, not a printed value. Calls of active or inactive are those of the source. The calls are words filed in the database; no cut-off is given here.

Columns and labels:
Format in all cases: functional
Nonomuraea [1] = experiment: Microbicidal activity against Nonomuraea sp. ATCC 39727 at 5000 ug/ml after 24 hrs
Method in brief: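 MBC: sonicated mycelium was grown in SM flasks for three generations, then given increasing antibiotic concentrations for a further 24 h. It was washed with physiological saline, diluted and plated on antibiotic-free SM agar for about 15 days at 28°C to give the surviving fraction. Under 0.1% survival counted as bactericidal; mean of three experiments.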

Nonomuraea [2] = experiment: Antimicrobial activity against Nonomuraea sp. ATCC 39727
Method in brief: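 MIC taken from population analysis profiles. Sonicated mycelium from exponential-phase SM cultures (about 48 h, 28°C, shaken) was suspended in 0.9% NaCl. Up to 10⁷ CFU were spread per SM agar plate containing a range of glycopeptide concentrations and incubated 15 days at 28°C. Colonies were counted for the surviving fraction. MIC is the concentration inhibiting 99.99% of the population; mean of three independent experiments.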

Streptomyces coelicolor = experiment: Antimicrobial activity against Streptomyces coelicolor
Nonomuraea [3] = experiment: Antimicrobial activity against Nonomuraea sp. ATCC 39727 selected after 0.25 ug/ml of teicoplanin exposure
Method in brief: (§1)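 Exponential-phase mycelium (about 48 h, 28°C, shaken, in SM) was exposed to the inducing glycopeptide for 24 h. It was then harvested, suspended in 0.9% NaCl and sonicated. Up to 10⁷ CFU were spread on SM agar with a glycopeptide concentration series and incubated 15 days at 28°C. MIC was taken from the population analysis profile as the concentration inhibiting 99.99% of colonies. Values are the mean of three independent experiments.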

Nonomuraea [4] = experiment: Antimicrobial activity against vanY-deficient Nonomuraea sp. ATCC 39727
Method in brief: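 The ΔvanY mutant replaces the vanY coding sequence with the aac(3)IV cassette. Its sonicated exponential-phase mycelium (SM, 28°C, about 48 h) was plated, up to 10⁷ CFU, on SM agar carrying graded glycopeptide concentrations and incubated 15 days at 28°C. MIC is the concentration inhibiting 99.99% of the population, read from the population analysis profile.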

Streptomyces venezuelae = experiment: Antimicrobial activity against Streptomyces venezuelae ATCC 10595 harboring vanY gene
Method in brief: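 Population analysis profile: 10⁷ spores of each strain were plated on MYM agar containing graded antibiotic levels and incubated 3 days. Surviving colonies were counted, and MIC was taken as the concentration inhibiting growth of 99.99% of the population.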

[5] = test system: Actinoplanes teichomyceticus; experiment: Antimicrobial activity against Actinoplanes teichomyceticus
Nonomuraea [6] = experiment: Antimicrobial activity against Nonomuraea sp. ATCC 39727 selected after 12 ug/ml of compound exposure; method in brief: as §1
Nonomuraea [7] = experiment: Antimicrobial activity against Nonomuraea sp. ATCC 39727 selected after 0.5 ug/ml of A40926 exposure; method in brief: as §1

SMILES: NC[C@H]1O[C@H](O[C@H]2[C@H](O)[C@@H](O[C@H]3O[C@H](CO)[C@@H](O)[C@H](N)[C@H]3O)[C@H](N)C[C@@H]2N)[C@H](O)[C@@H](O)[C@@H]1O
- Activity (Nonomuraea [1]): Active

SMILES: CN[C@H](CC(C)C)C(=O)N[C@H]1C(=O)N[C@@H](CC(N)=O)C(=O)N[C@H]2C(=O)N[C@H]3C(=O)N[C@H](C(=O)N[C@H](C(=O)O)c4cc(O)cc(O)c4-c4cc3ccc4O)[C@H](O)c3ccc(c(Cl)c3)Oc3cc2cc(c3O[C@@H]2O[C@H](CO)[C@@H](O)[C@H](O)[C@H]2O[C@H]2C[C@](C)(N)[C@H](O)[C@H](C)O2)Oc2ccc(cc2Cl)[C@H]1O [VANCOMYCIN]
- MIC (Nonomuraea [2]): 19.5 µg/mL (≈ 13.5 µM)
- MIC (Streptomyces coelicolor): 100 µg/mL (≈ 69 µM)
- MIC (Nonomuraea [3]): 27 µg/mL
- MIC (Nonomuraea [4]): 4 µg/mL (≈ 2.76 µM)
- Activity (Streptomyces venezuelae): inactive
- MIC [5]: 90 µg/mL (≈ 62.1 µM)
- MIC (Nonomuraea [6]): 20 µg/mL (≈ 13.8 µM)
- MIC (Nonomuraea [7]): 35 µg/mL (≈ 24.2 µM)
- Activity (Nonomuraea [1]): inactive
